Kir21 inh: Kir2.1 (mouse) channel inhibition | P35561 | HEK293-Kir2.1, FluxOR thallium flux fluorescence; active compounds read low | B-score at 10 µM | actives 0.85% (n = 310,000);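 active = fluorescence ratio B-score at or below minus 3 SD of library scores, with starting-brightness B-score within 2 SD, cut at about -4.2 in these data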;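 note: channel flux triggered by added potassium and thallium sulfate stimulus; B-score of peak minus minimum fluorescence over baseline after thallium stimulus; more negative B-score means stronger Kir2.1 block with less thallium influx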
KCNQ1 pot: potentiates or activates the human KCNQ1 potassium channel; actives 0.35% (n = 310,000); CHO-K1 KCNQ1, thallium flux FluxOR fluorescence; active compounds read high; B-score at 10 µM; P51787;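 active = fluorescence ratio B-score, a plate-corrected score, at least three library SD, with initial intensity B-score within 5 SD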
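System: CHO-K1 cells stably expressing KCNQ1 / Medium: assay buffer for compound exposure, DMSO matched across wells / Reagent: thallium- and potassium-containing depolarizing buffer / Compound: one concentration, matched DMSO / Incubation: 20 min compound pretreatment at room temperature / Measured by: kinetic FluxOR fluorescence, 10 s baseline plus 110 s post-stimulus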
hERG rescue: compounds protecting human hERG from proarrhythmic drug block; Q12809; CHO-hERG, FluxOR thallium flux, dofetilide IC70 present; activation (rescue from dofetilide block), less the hit threshold, % at 10 µM; actives 0.51% (n = 310,000); AID 1511;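 active = activation above the mean of controls blocked by dofetilide plus 5 SD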;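 note: thallium influx through hERG after potassium depolarization seen as dye fluorescence rise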
KCNK9 block: human KCNK9 channel inhibition; Q9NPC2; HEK293 KCNK9, FluxOR thallium flux fluorescence; active compounds read low; B-score at 10 µM; actives 1.2% (n = 310,000); AID 488922;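 active = ratio B-score over 3 SD below the library mean, with starting fluorescence within 5 SD of its mean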;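 note: negative B-score means less thallium flux so channel inhibition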
Target sequence (Q9NPC2 whole entry, looked up): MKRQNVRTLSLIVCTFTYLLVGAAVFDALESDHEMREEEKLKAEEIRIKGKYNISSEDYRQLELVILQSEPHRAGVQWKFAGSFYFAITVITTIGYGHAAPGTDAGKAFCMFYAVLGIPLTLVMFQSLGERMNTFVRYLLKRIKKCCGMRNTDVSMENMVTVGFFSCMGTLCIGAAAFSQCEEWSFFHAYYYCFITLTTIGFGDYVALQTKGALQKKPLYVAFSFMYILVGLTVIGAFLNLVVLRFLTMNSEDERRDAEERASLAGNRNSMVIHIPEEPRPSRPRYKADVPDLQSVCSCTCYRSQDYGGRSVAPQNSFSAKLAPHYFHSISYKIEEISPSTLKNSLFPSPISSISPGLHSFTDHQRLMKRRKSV
KCNQ1 inh: human KCNQ1 channel inhibition | B-score at 10 µM | AID 2642 | actives 1.3% (n = 310,000) | CHO-K1 KCNQ1, FluxOR thallium flux fluorescence; active compounds read high;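 active = compounds whose thallium flux B-score, printed positive for inhibition, exceeds three library SD while starting fluorescence stays within three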;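 note: channel opened by potassium depolarization with thallium stimulus after 20 min compound exposure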
KCNK3 inh: human KCNK3 channel inhibition, primary screen; CHO-KCNK3 thallium flux, FluxOR fluorescence; active compounds read low; actives 0.84% (n = 340,000); B-score at 10 µM;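 active = B-score under library mean minus 4 SD, starting fluorescence ratio at most library mean plus 5 SD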;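 note: more negative B-score means stronger inhibition of thallium flux through KCNK3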
KCNK9 inh conf: confirmation of human KCNK9 potassium channel inhibitors; shares compounds with KCNK9 block; HEK293 KCNK9 cells, FluxOR thallium flux fluorescence; inhibition, % at 10 µM; actives 43% (n = 4,900); AID 492992;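 active = thallium signal inhibited by more than 5 SD of the compound-free buffer control wells, on both duplicate plates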;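 note: 0% = assay buffer control wells without compound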
Kir21 sel: mouse Kir2.1 off-target activity of KCNK9 modulators; shares compounds with KCNK9 block; Kir2.1 cells, FluxOR thallium flux fluorescence; inhibition, % at 10 µM; actives 4% (n = 4,900); AID 492993;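 active = thallium signal drop more than 5 SD beyond the mean of the no-compound control wells, seen in both duplicate plates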;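 note: signal is fluorescence rise after thallium addition divided by baseline fluorescence; plate controls were assay buffer only for no effect and full block by chlorpromazine control for full effect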
KCNK9 uninduced: second counter-screen for KCNK9 modulators: effect in non-induced cells. shares compounds with KCNK9 block. non-induced KCNK9-HEK293, FluxOR thallium flux. inhibition, % at 10 µM. actives 40% (n = 4,900);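 active = thallium signal drop beyond 5 SD of the untreated control mean, on both duplicate plates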;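 note: plate controls were buffer only IC0 wells for no effect and SID17386958 at its maximal inhibitory level for full effect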
KCNK3 inh conf: human KCNK3 channel inhibition, confirmation assay | CHO-KCNK3 thallium flux, FluxOR fluorescence; 0% buffer, 100% carvedilol maximal block | ratio percent of control, % at 10 µM | shares compounds with KCNK3 inh | actives 99% (n = 2,400);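 active = ratio percent of control, averaged over triplicates, above buffer control mean plus 5 SD, cut at about 64% in these data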;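 note: ratio is the fluorescence rise from min to max over baseline after thallium stimulus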
KCNK3 noninduced: activity in cells without induced KCNK3 expression. shares compounds with KCNK3 inh. non-induced KCNK3 parental cells, FluxOR thallium flux; active compounds read low. thallium flux ratio (lower = more inhibition) at 10 µM. actives 40% (n = 2,400);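 active = thallium flux ratio, averaged over three wells, more than 5 SD below the buffer control mean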;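 note: host cells are CHO cells without KCNK3 induction; ratio is peak minus trough fluorescence over baseline then normalized to buffer controls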
Numbers without * were called inactive; i = inactive; · = no result shown. In the library only some 3.8% were active in any assay of this set; here they are far more common.

SMILES	Kir21 inh	KCNQ1 pot	hERG rescue	KCNK9 block	KCNQ1 inh	KCNK3 inh	KCNK9 inh conf	Kir21 sel	KCNK9 uninduced	others
Cc1cc(C)cc(N2C(=O)/C(=C\c3ccc(N4CCN(C)CC4)o3)C(=O)NC2=S)c1	-7.1	i	-30	-9.1*	10*	i	55%*	34%*	70%*
O=C1C=CC(=O)C2C1C1(Cl)C(Cl)=C(Cl)C2(Cl)C1(Cl)Cl (configuration not stated)	·	·	·	·	·	i	·	·	·
O=P(Nc1cccc(F)c1)(Oc1ccccc1F)Oc1ccccc1F	-0.01	i	-34	-11*	i	-12*	48%*	i	31%*	KCNK3 inh conf=87*;KCNK3 noninduced=0.13*
CC1CCN(C(=O)CCl)CC1	0.02	i	-3	i	i	i	·	·	·
Oc1ccccc1-[n+]1c(-c2ccccc2)cc(-c2ccccc2)c(O)c1-c1ccccc1	-0.82	i	-6	-8.4*	i	i	i	i	i
O=C(COc1ccccc1)c1cn(Cc2ccccc2)c2ccccc12	-3.3	i	-9	-10*	i	i	52%*	i	53%*
COC(=O)C1=C(c2cc3ccccc3o2)C[C@@H]2CC[C@H]1N2C(=O)N1CCC(C)CC1	-0.05	i	-13	i	i	i	·	·	·
CSc1ccc(CN2CCN(Cc3ccccc3Cl)CC2)cc1	-4.9*	i	-10	i	i	i	i	41%*	i
O=C(Nc1nccs1)c1c(O)c2c(n(Cc3ccco3)c1=O)CCCC2	0.23	i	-7	-8.2*	6*	i	44%*	i	36%*
CN(C(=O)Cc1ccc(Cl)c(Cl)c1)C(CN1CCCC1)c1cccc(OCC(=O)O)c1 (configuration not stated)	·	·	·	·	·	i	·	·	·
COc1ccc(CN2CCCC(C(=O)c3cccc(Cl)c3)C2)cc1 (configuration not stated)	-8.8*	i	-9	i	i	i	i	32%*	i
Cc1cc[n+](Cc2ccccc2)cc1	0.02	i	-2	i	i	i	·	·	·
CCN(CC)P(=O)(Oc1ccccc1)Oc1ccccc1	-2.6	i	-3	i	i	i	·	·	·
Cc1ccccc1N1CCN(C2CCCN(C(=O)COc3ccccc3)C2)CC1 (configuration not stated)	0	i	-12	i	i	i	i	i	i
CCOP(=O)(OCC)Oc1cc(C)c(N(C)C)c(C)c1	0.12	i	-6	i	i	i	·	·	·
C#CCN[C@H](C)Cc1ccccc1	·	·	·	·	·	i	·	·	·
COc1cc(C)c(-c2nc(CN3C[C@@H]4C[C@@H](C3)c3cccc(=O)n3C4)c(C)o2)cc1C	1.6	i	-7	i	i	i	·	·	·
COc1ccc(C2CN(C)CC2C(=O)c2ccc(F)cc2)cc1Cl (configuration not stated)	0.92	i	-14	i	i	i	·	·	·
CN[C@@H](C)[C@@H](O)c1ccccc1	1.2	i	-5	i	i	i	·	·	·
COc1ccc(O)c(CN2CCCC(C(=O)c3sccc3C)C2)c1 (configuration not stated)	-2.5	i	-27	i	i	i	·	·	·
COC(=O)C1=C(c2cc3ccccc3s2)C[C@@H]2CC[C@H]1N2C(=O)N1CCC(C)CC1	-0.9	i	-11	i	i	i	i	i	i
O=C(c1ccc(Cl)cc1)C1CCCN(Cc2ccc3c(c2)OCCO3)C1 (configuration not stated)	-1.4	i	-8	i	i	i	i	i	i
CCCCCn1c(=O)c(C(=O)Nc2cccc(C)n2)c(O)c2ccccc21	-1.5	i	-4	i	i	i	·	·	·
O=C(NCc1ccccc1)c1cccn(Cc2ccccc2)c1=O	-0.56	i	-12	i	i	-9.8*	·	·	·	KCNK3 inh conf=108*;KCNK3 noninduced=i
COc1ccccc1N1CCN(Cc2cc(C)c(C)cc2O)CC1	0.25	i	-3	i	i	i	·	·	·
SMILES	Kir21 inh	KCNQ1 pot	hERG rescue	KCNK9 block	KCNQ1 inh	KCNK3 inh	KCNK9 inh conf	Kir21 sel	KCNK9 uninduced	others
CSc1ncc(CN2CCCC(C(=O)c3cccc(Cl)c3)C2)cn1 (configuration not stated)	0.14	i	-2	i	i	i	i	i	i
NC(N)=N/N=C/c1cn(-c2ccccc2)nc1-c1cccs1	-9.3*	i	-30	-9.2*	9*	-12*	54%*	50%*	i	KCNK3 inh conf=101*;KCNK3 noninduced=i
COc1ccccc1CN1CCN(C(=O)COc2ccc3ccccc3c2)CC1	-6.2	i	-5	i	i	i	i	33%*	i
COc1ccc(CN2CCCC(C(=O)c3ccccc3SC)C2)cc1O (configuration not stated)	0	i	-20	i	i	i	·	·	·
Oc1ccccc1/C=N/NP(=S)(c1ccccc1)c1ccccc1	3	i	-14	-13*	12*	-15*	42%*	i	35%*	KCNK3 inh conf=109*;KCNK3 noninduced=0.15*
COc1cc2c(cc1OC)C13CCN4CC5=CCOC(CC(=O)O)C(C5CC41)C3N2 (configuration not stated)	·	·	·	·	·	i	·	·	·
CC(C)[N+](C)(CCC(C(N)=O)(c1ccccc1)c1ccccc1)C(C)C	1.2	i	-4	i	i	i	·	·	·
Cc1cc(OCC(=O)O)c2c3c(c(=O)oc2c1)CCCC3	-0.28	i	-3	i	i	i	·	·	·
CCOC(=O)c1c(C)n(CC(O)CN2CCOCC2)c2cc(Br)c(OC)cc12 (configuration not stated)	-1.6	i	-19	i	i	i	·	·	·
COc1cccc(NP(=O)(Oc2ccccc2Cl)Oc2ccccc2Cl)c1	0	i	-2	-10*	i	i	38%*	i	38%*
O=C(c1ccc(Cl)cc1)C1CCCN(Cc2cccc3cnccc23)C1 (configuration not stated)	-1.4	i	-26	i	i	i	i	i	i
